cardiac RTF act = cardiac RTF calcium sensitivity activators, primary screen, biochemical, IANBD-TnC fluorescence, EC20 calcium; Troponin I, cardiac muscle (Homo sapiens) + Troponin T, cardiac muscle (Homo sapiens) + …; IANBD-labeled TnC RTF fluorescence at EC20 calcium; 0% EC20 calcium, 100% full calcium; activation, % at 7.2 µM; actives 0.24% (n = 340,000);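 active = activation above the mean over all tested compounds plus 3 SD, cut at about 30% in these data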;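 also: rise in fluorescence read as greater calcium sensitivity of cardiac thin filaments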
DDE Tn6 FP inh = inhibitors of Tn6 peptide binding to fibrin DD(E), primary screen, biochemical, fluorescence polarization, human fibrin, Tn6 probe; Fibrinogen beta chain (Homo sapiens), P02675; Fibrin DD(E) TRITC-Tn6 fluorescence polarization displacement; inhibition, % at 8.3 µM; actives 0.21% (n = 370,000); AID 720509, 2013;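 active = inhibition above a per-campaign cutoff: mean of compounds within control limits plus 3 SD, cut at about 15% in these data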;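 also: 0% = median of all compound wells on the plate and 100% = blocking peptide control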
Target sequence (P02675 whole entry, looked up): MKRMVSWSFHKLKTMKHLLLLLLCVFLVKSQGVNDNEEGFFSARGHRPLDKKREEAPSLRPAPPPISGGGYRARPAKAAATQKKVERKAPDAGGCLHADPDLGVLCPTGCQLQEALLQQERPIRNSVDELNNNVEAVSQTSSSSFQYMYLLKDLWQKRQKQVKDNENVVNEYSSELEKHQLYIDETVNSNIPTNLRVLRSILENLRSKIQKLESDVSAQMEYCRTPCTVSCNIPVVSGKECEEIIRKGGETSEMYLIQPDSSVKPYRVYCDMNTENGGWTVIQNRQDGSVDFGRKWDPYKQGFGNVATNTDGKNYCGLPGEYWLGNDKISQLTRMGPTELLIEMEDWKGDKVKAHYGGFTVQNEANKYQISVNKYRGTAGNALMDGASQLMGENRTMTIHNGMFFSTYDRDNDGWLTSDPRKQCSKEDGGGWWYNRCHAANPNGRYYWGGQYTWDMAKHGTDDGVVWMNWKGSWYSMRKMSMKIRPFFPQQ
Tn7 DDE FP = inhibitors of Tn7 peptide binding to fibrin DD(E), primary screen, biochemical, fluorescence polarization, human fibrin, Tn7 probe; Fibrinogen beta chain (Homo sapiens), P02675; FP displacement of FITC-Tn7 peptide from fibrin DD(E); 0% = median of compound wells per plate; inhibition, % at 8.3 µM; actives 0.13% (n = 370,000); AID 720508, 2013;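 active = inhibition above the mean of compounds falling within the control limits plus 3 SD of them, cut at about 14% in these data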;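 also: 0% = plate median of compound wells and 100% = 10 µM Aha-Tn7 peptide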
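Assay system: Human fibrin DD(E) protein | Medium: Tris buffer with calcium and detergent, pH 7.8 | Reagent: 0.1 µM fluorescent Tn7 | Compound dosing: Single point at 8.3 µM | Times: 10 min preincubation, 3 h with tracer, room temperature | Detection: Fluorescence polarization of the labelled Tn7 tracer | Controls: Aha-Tn7 high control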
CRFR2-BP ag = agonists of CRF-BP/CRF-R2 complex, primary screen, cell-based, HEK293, calcium dye fluorescence, uHTS | actives 0.46% (n = 350,000) | calcium dye fluorescence (FLIPR); percent of saturating CRF peptide response | activation, % at 13.2 µM;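 active = activation of at least 50%, plus an integration ratio under a set limit after plate pattern correction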;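 also: plate controls were neutral control wells without compound for no effect and CRF at EC100 for full effect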
CRFR2-BP antag = antagonists of CRF-BP/CRF-R2 complex, primary screen, cell-based, HEK293, calcium dye fluorescence, uHTS; actives 0.59% (n = 350,000); inhibition, % at 11.8 µM; CRF-induced calcium fluorescence;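 active = inhibition of the ligand-induced calcium signal above about 50% at the single tested concentration, limit read from the data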
Cardiac RTF inh = cardiac RTF calcium sensitivity inhibitors, primary screen, biochemical, IANBD-TnC fluorescence, EC70 calcium | AID 493244, 2011 | actives 0.12% (n = 340,000) | Troponin I, cardiac muscle (Homo sapiens) + Troponin T, cardiac muscle (Homo sapiens) + … | inhibition, % at 7.15 µM | IANBD-labeled cardiac RTF, Ca2+ fluorescence;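 active = inhibition above the mean inhibition of all tested compounds plus 3 SD, cut at about 17% in these data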;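 also: assay run at fixed EC70 calcium of 1.6 mM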
An asterisk follows results filed as active; i = inactive; / = no result shown; + = active, no number. Compounds with a hit are over-represented: about 1.4% of the library has one in this group of screens.

SMILES | cardiac RTF act | DDE Tn6 FP inh | Tn7 DDE FP | CRFR2-BP ag | CRFR2-BP antag | Cardiac RTF inh
CCC(c1nnnn1-c1ccc2c(c1)OCCO2)N1CCc2ccccc2C1 (stereo not given) | / | -5 | -2 | / | / | /
COc1ccc(-c2nc3c(Cl)cc(C(F)(F)F)cn3c2Cc2cccc(F)c2)cc1OC | / | 2 | -6 | / | / | /
O=C(Cc1ccccc1)Nn1c(O)c(/C=C2\C=Nc3ccccc32)sc1=S | 58* | 6 | -5 | 67* | -119 | -76
CC1=NNC(=O)/C1=C\c1cn(-c2ccccc2)nc1-c1cccs1 | 3 | -2 | 2 | 80* | -57 | -4
O=[N+]([O-])/C=C\c1ccc(N2CCCC2)c(F)c1 | 5 | / | / | 106* | -89 | -7
O=C(c1ccccc1NS(=O)(=O)c1ccc(F)cc1)N1CCCCC1 | 0 | 1 | -2 | 2 | -22 | -2
CN(C)c1nc(=NCc2cccs2)ss1 | -3 | 8 | -3 | -4 | -23 | 5
CC(=O)C1=C(O)C(=O)N(c2nccs2)C1c1ccccc1 (stereo not given) | -2 | 0 | -2 | -3 | 94* | -5
CC1(C)CC(=O)C(N=Nc2ccc3ncsc3c2)=C(O)C1 | 1 | 1 | -4 | 1 | 7 | -10
Cc1ccc(S(=O)(=O)Nc2nc3ccccc3nc2NCC2CCCO2)cc1 (stereo not given) | -1 | 7 | -1 | -1 | -4 | 2
COc1cccc(C2CCCN2Cc2nc(-c3cnccn3)no2)c1 (stereo not given) | 1 | 3 | -2 | 1 | 116* | -16
Nc1c(C(=O)C2CC2)sc2nc(-c3ccccc3)cc(C(F)(F)F)c12 | 19 | 5 | 0 | 238* | -350 | -25
O=C1C=C(NCc2ccncc2)CC(c2ccccc2)C1 (stereo not given) | -2 | 2 | 6 | 1 | -6 | -4
O=S1(=O)C[C@@H](N2CC[C@@H](O)C2)[C@H](COCc2ccccc2)N1 | / | -4 | 2 | / | / | /
CC[C@@]12C(=O)N(c3cccc(Br)c3)C(=O)N1[C@H](c1ccc(Cl)cc1)[C@@H]1C(=O)N(C3CCCCC3)C(=O)[C@@H]12 | 5 | 4 | -6 | 7 | -24 | -12
COc1ccccc1CN=Cc1[nH]c2ccc(Br)c(Cl)c2c1O | 7 | 6 | -7 | 1 | -3 | -4
CCCCCc1c(-c2ccccc2OC)ncn1CCc1ccccc1OC | / | 9 | 10 | / | / | /
CCOc1ccc(C(=O)NNC(=O)CCNC(=O)c2ccc(Br)cc2)cc1OC | -5 | 4 | 1 | -1 | -4 | -6
Cc1ccc(S(=O)(=O)N(CC(=O)Nc2ccccc2C(=O)O)c2ccc(Cl)cc2)cc1 | 6 | 5 | -7 | 0 | 51* | -6
COC(=O)C1CSC(C(=O)OC)N1C(=O)Nc1ccc(Cl)cc1 (stereo not given) | 1 | 2 | 2 | 1 | 7 | -2
Cc1nn(C)c(C)c1NC(=O)c1cc2nc(-c3ccco3)cc(C(F)(F)F)n2n1 | 7 | -10 | 6 | -3 | 134* | -4
COC1(OC)C=CC(=O)C=C1NC(=O)c1ccccc1OC(C)=O | 8 | -2 | 3 | 0 | 104* | -2
CC(=O)NC1CCCCN(Cc2cccc(F)c2)C1=O (stereo not given) | / | 0 | -4 | / | / | /
N#C/C(=C(/O)c1ccc([N+](=O)[O-])o1)c1nc2ccccc2[nH]1 | -1 | 2 | -1 | 1 | 17 | 2
COC(=O)c1cc(OC)c(OC)cc1NC(=O)c1c(-c2ccccc2Cl)noc1C | -5 | 0 | -1 | 0 | 63* | -4
SMILES | cardiac RTF act | DDE Tn6 FP inh | Tn7 DDE FP | CRFR2-BP ag | CRFR2-BP antag | Cardiac RTF inh
O=C(COc1ccc2ccccc2c1)N1CCN(C(=O)c2ccc([N+](=O)[O-])cc2)CC1 | 5 | 2 | -9 | -5 | 72* | -8
CC(=O)c1ccccc1NC(=O)Cn1c(=O)cnc2ccccc21 | -1 | 0 | 4 | 1 | 72* | -6
CCNC(=O)CCc1nc(-c2ccc(C(C)C)cc2)no1 | / | -8 | 7 | / | / | /
COc1ccc(C(=O)NC(=S)NNC(=O)c2cccc(C)c2)cc1 | / | 6 | 2 | 131* | 0 | /
CCN1C(=O)C(=CC=CN(C)c2ccccc2)SC1=S | / | 0 | -13 | 103* | -65 | /
Nc1ccccc1Oc1c(F)c(F)c(Oc2ccccc2N)c(F)c1F | -4 | 1 | -3 | -3 | 67* | -9
Cc1nc2ccccc2nc(C)c1=NOCc1ccccc1Cl | -4 | 1 | 4 | -1 | 51* | 3
FC(F)(F)c1ccccc1NC(=S)OCCN1CCCC12CCC(c1ccccc1)CC2 (stereo not given) | / | 3 | -1 | / | / | /
CSCCC(NC(=O)c1ccco1)C(=O)OCc1cc([N+](=O)[O-])cc2c1OCOC2 (stereo not given) | -8 | 1 | 3 | 56* | -44 | -7
CC1=NOC(=O)/C1=C/c1ccc(-c2ccc(Cl)cc2)o1 | 1 | / | / | / | / | -4
CCCCC(=O)N/N=C/c1ccc(-c2ccc([N+](=O)[O-])cc2)o1 | 0 | -6 | -1 | 14 | -17 | 4
COc1ccc(OC)c(S(=O)(=O)N2CCC(C(=O)NCc3cccs3)CC2)c1 | / | -3 | -4 | / | / | /
C=CCN(C)C(C#CCCCC)c1ccccc1 (stereo not given) | / | 1 | 4 | / | / | /
O=C(CCN1CCC(c2cccs2)=N1)c1cccs1 | / | -1 | 2 | 69* | -53 | /
COC(=O)c1cc(NC(=O)c2ccccc2)c(=O)oc1/C=C/Nc1ccc(Oc2ccccc2)cc1 | 113* | 4 | -13 | 138* | -167 | -254
COc1ccc(C(C(=O)NC2CCCCC2)N(C(=O)c2sc(C)nc2C)c2ccc(OC)cc2)cc1 (stereo not given) | 4 | -4 | -7 | -2 | 64* | -4
COP(=O)(O)C(C)NC(=O)OCc1ccccc1 (stereo not given) | / | 7 | -5 | / | / | /
O=c1oc2c(CN3CCCCC3)c(O)ccc2cc1-c1nc2ccccc2[nH]1 | 20 | 2 | 6 | 97* | -71 | -49
